According to paper PMC5352491 (ACS chemical neuroscience, 2016):
Entries after “also recorded” stand apart in the source; their conditions may differ. Read-outs that look alike come from different tables or passages of the source.

Key:
[1] = biological target: human μ opioid receptor (μ-OR) (Homo sapiens, UniProt P35372); assay: cell-based; type: cell-based
[2] = biological target: human δ opioid receptor (δ-OR) (Homo sapiens, UniProt P41143); assay: calcium mobilization assay, δ-OR agonist activity; type: cell-based; conditions: for δ-OR agonist activity in HTS of extract / LC-MS fractions: approximately 20.0 μg/mL, DPDPE control 100 nM; for activity at δ-OR (agonist or antagonist): up to 50.0 μM
human δ opioid receptor (δ-OR), sequence (P41143 whole entry): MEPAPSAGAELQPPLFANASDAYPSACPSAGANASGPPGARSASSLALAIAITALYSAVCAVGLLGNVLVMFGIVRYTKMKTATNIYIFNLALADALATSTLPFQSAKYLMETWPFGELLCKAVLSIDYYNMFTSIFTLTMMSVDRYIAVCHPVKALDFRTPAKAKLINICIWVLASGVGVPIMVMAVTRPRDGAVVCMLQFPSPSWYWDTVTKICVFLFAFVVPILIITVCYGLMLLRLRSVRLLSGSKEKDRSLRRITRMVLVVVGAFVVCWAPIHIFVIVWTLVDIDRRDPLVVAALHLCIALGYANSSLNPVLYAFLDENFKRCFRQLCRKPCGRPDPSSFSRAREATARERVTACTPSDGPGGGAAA

μ-OR [3] = assay: fluorescent endocytosis assay; type: cell-based; conditions: 30 min; DAMGO 1 μM, others 10 μM
μ-OR [4] = assay: biotin protection endocytosis assay; type: cell-based; conditions: 10 μM each, 30 min
δ-KO C57BL/6 mice [5] = conditions: mouse, in vivo, ip, 40 mg/kg
δ-KO C57BL/6 mice [6] = assay: forced swim test, δ-OR knockout mice; type: in vivo; conditions: 40 mg/kg ip, p = 0.20 vs saline
Method in brief: (§1)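 Male C57BL/6 mice (wild type or δ-OR knockout littermates, 8–10 weeks, 9 per group) on a 12-h reversed light/dark cycle, tested in the dark phase after 2 h room habituation. Given saline vehicle or test compound (40 mg/kg ip), then placed in a water cylinder (30 cm diameter, 22–24 cm deep, 36.0 ± 0.2 °C) for 6 min. Video recorded; seconds immobile scored.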

WT C57BL/6 mice [7] = conditions: unknown target; cited from earlier work
WT C57BL/6 mice [8] = conditions: mouse, in vivo, ip, 40 mg/kg
WT C57BL/6 mice [9] = assay: forced swim test, wild type mice; type: in vivo; conditions: 40 mg/kg ip; for antidepressant-like activity in forced swim test: p = 0.003 vs saline, 40 mg/kg
Method in brief: as §1

HEK 293T cells = assay: toxicity seen in the β-arrestin-2 recruitment assay; type: cell-based; conditions: cells of the β-arrestin-2 dose-response
human μ-OR [10] = biological target: T1, human μ-OR (Homo sapiens, UniProt P35372); assay: cell-based; conditions: HEK-293T, read-out: β-arrestin-2 Emax (%)
Target sequence in this assay (P35372 whole entry): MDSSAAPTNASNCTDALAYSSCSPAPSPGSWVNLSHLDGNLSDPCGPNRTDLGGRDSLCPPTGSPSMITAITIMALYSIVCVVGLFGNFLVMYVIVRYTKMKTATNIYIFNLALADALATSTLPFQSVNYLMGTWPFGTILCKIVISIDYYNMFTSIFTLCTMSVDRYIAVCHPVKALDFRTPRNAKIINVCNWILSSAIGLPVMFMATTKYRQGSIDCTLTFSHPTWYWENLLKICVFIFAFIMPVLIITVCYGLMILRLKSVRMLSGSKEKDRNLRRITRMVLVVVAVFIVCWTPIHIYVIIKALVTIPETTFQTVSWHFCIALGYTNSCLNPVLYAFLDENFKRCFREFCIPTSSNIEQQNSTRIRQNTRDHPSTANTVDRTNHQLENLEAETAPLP
Target sequence in this assay (P32121 whole entry partner): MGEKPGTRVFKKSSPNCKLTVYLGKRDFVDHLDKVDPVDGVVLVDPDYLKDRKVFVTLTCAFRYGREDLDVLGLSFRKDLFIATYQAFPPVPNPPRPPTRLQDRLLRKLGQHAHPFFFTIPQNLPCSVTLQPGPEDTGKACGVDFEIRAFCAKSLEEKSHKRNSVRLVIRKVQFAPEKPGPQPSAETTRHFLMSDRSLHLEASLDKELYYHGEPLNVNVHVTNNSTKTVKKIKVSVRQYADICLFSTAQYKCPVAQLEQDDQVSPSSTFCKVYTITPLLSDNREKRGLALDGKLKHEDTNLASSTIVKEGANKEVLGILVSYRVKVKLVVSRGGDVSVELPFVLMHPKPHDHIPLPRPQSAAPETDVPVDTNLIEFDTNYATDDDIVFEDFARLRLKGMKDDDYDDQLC

κ-OR = κ-OR (Homo sapiens, UniProt P41145); assay: κ-OR agonist/antagonist screen; type: cell-based; conditions: up to 50.0 μM
κ-OR, sequence (P41145 whole entry): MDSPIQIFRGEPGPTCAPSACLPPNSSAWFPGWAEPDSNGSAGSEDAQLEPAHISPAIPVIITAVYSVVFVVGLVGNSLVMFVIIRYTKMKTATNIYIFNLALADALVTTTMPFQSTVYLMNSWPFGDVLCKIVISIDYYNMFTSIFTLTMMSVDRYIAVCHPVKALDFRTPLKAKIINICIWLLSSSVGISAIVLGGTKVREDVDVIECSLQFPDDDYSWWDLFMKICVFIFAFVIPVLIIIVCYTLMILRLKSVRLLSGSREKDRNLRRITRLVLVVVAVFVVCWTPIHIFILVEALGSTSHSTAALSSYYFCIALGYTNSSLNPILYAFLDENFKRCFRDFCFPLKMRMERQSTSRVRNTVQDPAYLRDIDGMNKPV

human μ-OR [11] = biological target: T1, human μ-OR; assay: cell-based; conditions: HEK-293T, read-out: Gi Emax(%)
Target sequence in this assay (P35372 whole entry): as the sequence (P35372 whole entry) above

human μ opioid receptor (μ-OR), sequence (P35372 whole entry): as above

Molecule: COc1cc2ccnc3c2c(c1O)NC=C3 [9-demethyl aaptamine (11), 9-demethyl aaptamine]
- μ-OR agonist activity in HTS of extract / LC-MS fractions [1]: very weak partial agonism
- EC50 ([1]; read-out: EC50 μ-OR): 6.03 ± 1.2 µM
- δ-OR agonist activity in HTS of extract / LC-MS fractions [2]: measurable δ-OR agonist activity

Molecule: O=C1c2ccccc2-[n+]2ccc3c([nH]c4cc(Br)ccc43)c21 [10 bromofascaplysin (18), 10 bromofascaplysin]
- EC50 ([1]; read-out: EC50 μ-OR): 4.2 ± 3.7 µM

Molecule: C[C@@H](NC(=O)[C@@H](N)Cc1ccc(O)cc1)C(=O)NCC(=O)N(C)[C@@H](Cc1ccccc1)C(=O)NCCO [DAMGO (6), DAMGO]
- μ-OR endocytosis by immunofluorescence (μ-OR [3]): also promoted endocytosis; also recorded: promoted μ-OR endocytosis
- μ-OR endocytosis, biotin protection assay (μ-OR [4]): promoted significant endocytosis
- μ-OR endocytosis, biotin protection assay (μ-OR [4]; listed as DAMGO): promoted μ-OR endocytosis

Molecule: COc1cc2ccnc3c2c(c1OC)NC=C3 [aaptamine (10), aaptamine]
- EC50 [1]: 10.1 ± 1.4 µM
- effect on general locomotion (δ-KO C57BL/6 mice [5]): no effect on general locomotion
- EC50 [2]: 5.1 ± 0.2 µM
- effect in forced swim test (δ-KO C57BL/6 mice [6]; listed as Aaptamine): antidepressant-like activity in WT but not δ-KO mice
- effect in forced swim test (δ-KO C57BL/6 mice [6]; listed as aaptamine): no effect
- effect on immobility time in forced swim test (WT C57BL/6 mice [7]): significant effect on the immobility time
- effect on general locomotion (WT C57BL/6 mice [8]): no effect on general locomotion
- antidepressant-like activity in forced swim test (WT C57BL/6 mice [9]; listed as Aaptamine): showed antidepressant-like activity in WT
- antidepressant-like activity in forced swim test (WT C57BL/6 mice [9]; listed as aaptamine): showed antidepressant-like activity
- time immobile in forced swim test (average) (WT C57BL/6 mice [9]; saline ~30 s): ~ 10 s

Molecule: COC1=Cc2ccnc3ccnc(c23)C1=O [demethyl (oxy) –aaptamine (12), demethyl (oxy) –aaptamine]
- μ-OR agonist activity in HTS of extract / LC-MS fractions [1]: very weak partial agonism
- EC50 ([1]; read-out: EC50 μ-OR): 4.1 ± 1.2 µM
- δ-OR agonist activity in HTS of extract / LC-MS fractions [2]: measurable δ-OR agonist activity

Molecule: O=C1c2ccccc2-[n+]2ccc3c([nH]c4ccccc43)c21 [fascaplysin (17), fascaplysin]
- μ-OR endocytosis by immunofluorescence (μ-OR [3]): promoted substantial endocytosis; also recorded: promoted μ-OR endocytosis
- EC50 [1]: 6.3 ± 0.2 µM
- Emax ([1]; read-out: Emax at the μ-OR): 100%
- toxic concentration (HEK 293T cells): higher than 50 μM
- activity at δ-OR (agonist or antagonist) [2]: no significant agonist or antagonist activity
- Emax (human μ-OR [10]): 78%
- μ-OR endocytosis, biotin protection assay (μ-OR [4]): promoted substantial endocytosis; also recorded: promoted μ-OR endocytosis
- activity at κ-OR (agonist or antagonist) (κ-OR): no significant agonist or antagonist activity
- Emax (human μ-OR [11]): 111%

Molecule: CCC(=O)C(CC(C)N(C)C)(c1ccccc1)c1ccccc1 (centres unmarked) [methadone (S6), methadone]
- μ-OR endocytosis by immunofluorescence (μ-OR [3]): also promoted endocytosis; also recorded: promoted μ-OR endocytosis
- μ-OR endocytosis, biotin protection assay (μ-OR [4]): promoted significant endocytosis; also recorded: promoted μ-OR endocytosis

Molecule: CN1CC[C@]23c4c5ccc(O)c4O[C@H]2[C@@H](O)C=C[C@H]3[C@H]1C5 [morphine (1), morphine]
- μ-OR endocytosis by immunofluorescence (μ-OR [3]): did not promote significant endocytosis
- μ-OR endocytosis, biotin protection assay (μ-OR [4]): induced no significant endocytosis

Molecule: CNc1c2c(c3nc4ccccc4c4c3c1N=C4)NCCC2=O [plakinidine A (19), plakinidine A]
- activity at μ-OR (agonist or antagonist) [1]: not active
- activity at δ-OR (agonist or antagonist) [2]: not active

Molecule: CC(C)c1c2c(c3nc4ccccc4c4c3c1N=C4)NCCC2=O [plakinidine B (20), plakinidine B]
- activity at μ-OR (agonist or antagonist) [1]: not active
- activity at δ-OR (agonist or antagonist) [2]: not active

Molecule: mitragynine [mitragynine (21)]
- μ-OR endocytosis by immunofluorescence (μ-OR [3]): did not promote receptor endocytosis
